Reference: ChEMBL document CHEMBL3351900, “Conjugation of a nonspecific antiviral sapogenin with a specific HIV fusion inhibitor: a promising strategy for discovering new antiviral therapeutics” (J Med Chem, 2014)
Calls of active or inactive are those of the source. No cut-off for these calls is given here. Peptide text beside a SMILES is read from it. * marks the point of attachment. X8 = C[C@H]1[C@H](C)CC[C@]2(C(=O)O)CC[C@]3(C)C(=CC[C@@H]4[C@@]5(C)CC[C@H](OC(=O)CCc6cn(CC(=O)*)nn6)C(C)(C)[C@@H]5CC[C@]43C)[C@H]12; X10 = CC1(C)CC[C@]2(C(=O)OCc3cn(CC(=O)*)nn3)CC[C@]3(C)C(=CC[C@@H]4[C@@]5(C)CC[C@H](O)C(C)(C)[C@@H]5CC[C@]43C)[C@@H]2C1; X11 = CCCc1cn(CC(=O)*)nn1; βAla = NCCC(=O)O

What was measured:
[1] = Selectivity index, ratio of CC50 for human MT2 cells to EC50 for HIV1 3B infected in human MT2 cells; type: toxicity, cell-based; conditions: read-out: Ratio CC50/EC50
[2] = system: Human immunodeficiency virus 1; assay: Antiviral activity against HIV1 3B infected in human MT2 cells assessed as inhibition of viral p24 antigen production by ELISA; type: functional, organism-based; conditions: Human immunodeficiency virus 1, 3B
In short: (§1)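 MT-2 cells (1 × 10⁴) infected with 100 TCID₅₀ virus with or without peptides at graded concentrations. Culture supernatants collected on day 4 postinfection; p24 antigen quantified by ELISA. Percent inhibition and EC₅₀ calculated; tested in triplicate, mean ± standard deviation.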

[3] = Cytotoxicity against human MT2 cells after 4 days by XTT assay; type: cell-based
In short: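 MT-2 cells (5 × 10⁵/mL) mixed with equal volumes of graded conjugate concentrations and held at 37 °C for 4 days. XTT (1 mg/mL) with 0.02 μM phenazine methosulfate added for 4 h, then A450 read. CC50 calculated from the dose–response.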

[4] = system: Human immunodeficiency virus 1; assay: Antiviral activity against HIV1 BaL infected in human […] cells assessed as inhibition of viral replication; type: functional, organism-based; conditions: Human immunodeficiency virus 1, BaL; in short: as §1
[5] = biological target: GP41 (Human immunodeficiency virus 1) (UniProt Q76270); assay: Inhibition of HIV1 gp41 NHR assessed as inhibition of 6HB formation by FRET assay
In short: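 FRET competition assay. A bpy-labelled 31-mer NHR pocket peptide is trimerized by Fe(II) into env2.0, which quenches the Lucifer-yellow-tagged CP2 probe. Displacement of the probe raises fluorescence. Used 7 μM binding sites (three per trimer) and 1 μM CP2-LY.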

[6] = biological target: GP41 (Human immunodeficiency virus 1) (UniProt Q76270); assay: Ratio of EC50 for HIV1 gp41-induced cell-cell fusion between viral envelope expressing human HL2/3 cells to CD4/CCR5 receptor expressing TZM-bl cells with wash out to EC50 for HIV1 gp41-induced cell-cell fusion between viral envelope expressing human HL2/3 cells to CD4/CCR5 receptor expressing TZM-bl cells; type: cell-based
In short: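 Peptides preincubated with TZM-bl cells at 37 °C for 1 h, with or without washing away unbound peptide. EC50 compared between washed and unwashed cells, giving the n-fold change. Triplicates, mean ± SD.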

[7] = system: Human immunodeficiency virus 1; assay: Antiviral activity against T20-resistant HIV1 NL4-3 harboring gp41 D36G/V38A/N42D mutant infected in human MT2 cells; type: functional, organism-based; in short: as §1
[8] = system: Human immunodeficiency virus 1; assay: Antiviral activity against T20-sensitive HIV1 NL4-3 harboring gp41 D36G mutant infected in human MT2 cells; type: functional, organism-based; in short: as §1
[9] = Half life of the compound at 8 ug/ml by proteinase K digestion assay; type: ADME
[10] = system: Human immunodeficiency virus 1; assay: Ratio of EC50 for T20-resistant HIV1 NL4-3 harboring gp41 D36G/V38A/N42T mutant infected in human MT2 cells to EC50 for T20-sensitive HIV1 NL4-3 harboring gp41 D36G mutant infected in human MT2 cells; type: functional
In short: (§2)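 MT-2 cells (1 × 10⁴) infected with 100 TCID₅₀ of HIV-1 NL4-3 gp41 mutant virus with or without peptide at graded concentrations. Culture supernatants collected on day 4 postinfection and p24 antigen measured by ELISA. Percent inhibition and EC₅₀ calculated, triplicate, mean ± standard deviation. Fold change = EC₅₀ against each mutant divided by EC₅₀ against the D36G strain.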

[11] = system: Human immunodeficiency virus 1; assay: Ratio of EC50 for T20-resistant HIV1 NL4-3 harboring gp41 D36G/N42T/N43K mutant infected in human MT2 cells to EC50 for T20-sensitive HIV1 NL4-3 harboring gp41 D36G mutant infected in human MT2 cells; type: functional; in short: as §2
[12] = system: Human immunodeficiency virus 1; assay: Ratio of EC50 for T20-resistant HIV1 NL4-3 harboring gp41 D36G/V38A mutant infected in human MT2 cells to EC50 for T20-sensitive HIV1 NL4-3 harboring gp41 D36G mutant infected in human MT2 cells; type: functional; in short: as §2
Rattus norvegicus [13] = assay: Cmax in rat at 4 mg/kg, iv administered as single dose; type: ADME, organism-based; design: dose 4 mg/kg, route intravenous; conditions: in vivo
In short: (§3)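 Rats given one intravenous dose of 4 mg/kg. Peptide measured in plasma over time. Parameters (AUC(0−t), MRT(0−t), t1/2, Vd, Cmax) derived by model-independent analysis.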

Rattus norvegicus [14] = assay: AUC (0 to t) in rat at 4 mg/kg, iv administered as single dose; type: ADME, organism-based, Plasma; design: dose 4 mg/kg, route intravenous; conditions: in vivo; in short: as §3
[15] = system: Human immunodeficiency virus 1; assay: Ratio of EC50 for T20-resistant HIV1 NL4-3 harboring gp41 D36G/V38A/N42D mutant infected in human MT2 cells to EC50 for T20-sensitive HIV1 NL4-3 harboring gp41 D36G mutant infected in human MT2 cells; type: functional; in short: as §2
[16] = system: Human immunodeficiency virus 1; assay: Antiviral activity against T20-resistant HIV1 NL4-3 harboring gp41 D36G/N42T/N43K mutant infected in human MT2 cells; type: functional, organism-based; in short: as §1
[17] = Half life in rat liver homogenate at 8 ug/ml; type: ADME, tissue-based
[18] = Volume of distribution in rat at 4 mg/kg, iv administered as single dose; type: ADME, organism-based; design: dose 4 mg/kg, route intravenous; conditions: in vivo; in short: as §3
[19] = Half life in rat kidney homogenate at 8 ug/ml; type: ADME, tissue-based
[20] = system: Human immunodeficiency virus 1; assay: Antiviral activity against T20-resistant HIV1 NL4-3 harboring gp41 D36G/V38E/N42S mutant infected in human MT2 cells; type: functional, organism-based; in short: as §1
[21] = system: Human immunodeficiency virus 1; assay: Ratio of EC50 for T20-resistant HIV1 NL4-3 harboring gp41 D36G/V38E/N42S mutant infected in human MT2 cells to EC50 for T20-sensitive HIV1 NL4-3 harboring gp41 D36G mutant infected in human MT2 cells; type: functional; in short: as §2
[22] = system: Human immunodeficiency virus 1; assay: Antiviral activity against T20-resistant HIV1 NL4-3 harboring gp41 D36G/V38A/N42T mutant infected in human MT2 cells; type: functional, organism-based; in short: as §1
[23] = system: Human immunodeficiency virus 1; assay: Antiviral activity against T20-resistant HIV1 NL4-3 harboring gp41 D36G/V38A mutant infected in human MT2 cells; type: functional, organism-based; in short: as §1
Rattus norvegicus [24] = assay: Half life in rat at 4 mg/kg, iv at 4 mg/kg, iv administered as single dose; type: ADME, organism-based; conditions: in vivo; in short: as §3

CC[C@H](C)[C@H](NC(=O)[C@H](CC(C)C)NC(=O)[C@H](CO)NC(=O)[C@H](Cc1cnc[nH]1)NC(=O)[C@@H](NC(=O)[C@H](CC(C)C)NC(=O)[C@H](CO)NC(=O)[C@@H](NC(=O)[C@H](Cc1ccc(O)cc1)NC(=O)[C@H](CC(N)=O)NC(=O)[C@H](CC(N)=O)NC(=O)CCNC(=O)Cn1cc(CCC(=O)O[C@H]2CC[C@]3(C)[C@H]4CC=C5[C@@H]6[C@@H](C)[C@H](C)CC[C@]6(C(=O)O)CC[C@@]5(C)[C@]4(C)CC[C@H]3C2(C)C)nn1)[C@@H](C)O)[C@@H](C)CC)C(=O)N[C@@H](CCC(=O)O)C(=O)N[C@@H](CCC(=O)O)C(=O)N[C@@H](CO)C(=O)N[C@@H](CCC(N)=O)C(=O)N[C@@H](CC(N)=O)C(=O)N[C@@H](CCC(N)=O)C(=O)N[C@@H](CCC(N)=O)C(=O)N[C@@H](CCC(=O)O)C(=O)N[C@@H](CCCCN)C(=O)N[C@@H](CC(N)=O)C(=O)N[C@@H](CCC(=O)O)C(=O)N[C@@H](CCC(N)=O)C(=O)N[C@@H](CCC(=O)O)C(=O)N[C@@H](CC(C)C)C(=O)N[C@@H](CC(C)C)C(N)=O ({X8-βAla}-NNYTSLIHSLIEESQNQQEKNEQELL-NH2)
selectivity ratio [1]: > 64
EC50 [2]: 387 nM
CC50 at 96 h [3]: > 25000 nM
EC50 [4]: 113 nM

CC[C@H](C)[C@H](NC(=O)[C@H](CC(C)C)NC(=O)[C@H](CO)NC(=O)[C@H](Cc1cnc[nH]1)NC(=O)[C@@H](NC(=O)[C@H](CC(C)C)NC(=O)[C@H](CO)NC(=O)[C@@H](NC(=O)[C@H](Cc1ccc(O)cc1)NC(=O)[C@H](CC(N)=O)NC(=O)[C@H](CC(N)=O)NC(=O)CCNC(=O)Cn1cc(COC(=O)[C@]23CCC(C)(C)C[C@H]2C2=CC[C@@H]4[C@@]5(C)CC[C@H](O)C(C)(C)[C@@H]5CC[C@@]4(C)[C@]2(C)CC3)nn1)[C@@H](C)O)[C@@H](C)CC)C(=O)N[C@@H](CCC(=O)O)C(=O)N[C@@H](CCC(=O)O)C(=O)N[C@@H](CO)C(=O)N[C@@H](CCC(N)=O)C(=O)N[C@@H](CC(N)=O)C(=O)N[C@@H](CCC(N)=O)C(=O)N[C@@H](CCC(N)=O)C(=O)N[C@@H](CCC(=O)O)C(=O)N[C@@H](CCCCN)C(=O)N[C@@H](CC(N)=O)C(=O)N[C@@H](CCC(=O)O)C(=O)N[C@@H](CCC(N)=O)C(=O)N[C@@H](CCC(=O)O)C(=O)N[C@@H](CC(C)C)C(=O)N[C@@H](CC(C)C)C(N)=O ({X10-βAla}-NNYTSLIHSLIEESQNQQEKNEQELL-NH2)
selectivity ratio [1]: > 68
EC50 [2]: 369 nM
CC50 at 96 h [3]: > 25000 nM
EC50 [4]: 498 nM

CCCc1cn(CC(=O)NCCC(=O)N[C@@H](CC(N)=O)C(=O)N[C@@H](CC(N)=O)C(=O)N[C@@H](Cc2ccc(O)cc2)C(=O)N[C@H](C(=O)N[C@@H](CO)C(=O)N[C@@H](CC(C)C)C(=O)N[C@H](C(=O)N[C@@H](Cc2cnc[nH]2)C(=O)N[C@@H](CO)C(=O)N[C@@H](CC(C)C)C(=O)N[C@H](C(=O)N[C@@H](CCC(=O)O)C(=O)N[C@@H](CCC(=O)O)C(=O)N[C@@H](CO)C(=O)N[C@@H](CCC(N)=O)C(=O)N[C@@H](CC(N)=O)C(=O)N[C@@H](CCC(N)=O)C(=O)N[C@@H](CCC(N)=O)C(=O)N[C@@H](CCC(=O)O)C(=O)N[C@@H](CCCCN)C(=O)N[C@@H](CC(N)=O)C(=O)N[C@@H](CCC(=O)O)C(=O)N[C@@H](CCC(N)=O)C(=O)N[C@@H](CCC(=O)O)C(=O)N[C@@H](CC(C)C)C(=O)N[C@@H](CC(C)C)C(N)=O)[C@@H](C)CC)[C@@H](C)CC)[C@@H](C)O)nn1 ({X11-βAla}-NNYTSLIHSLIEESQNQQEKNEQELL-NH2)
inhibition [5]: inactive

enfuvirtide
Ratio EC50 [6]: 39
EC50 [7]: > 2000 nM
EC50 [8]: 40.6 nM
half-life at 8 ug/ml [9]: 19.4 min
Ratio EC50 [10]: >50
Ratio EC50 [11]: >50
Ratio EC50 [12]: >50
selectivity ratio [1]: > 2290
Cmax (Rattus norvegicus [13]): 25500 ng/mL
AUCt (Rattus norvegicus [14]): 26900 ng·h/mL
Ratio EC50 [15]: >50
EC50 [16]: > 2000 nM
half-life at 8 ug/ml [17]: 31 min
Vd [18]: 0.44 L/kg
half-life at 8 ug/ml [19]: 16.9 min
EC50 [20]: > 2000 nM
Ratio EC50 [21]: >50
EC50 [22]: > 2000 nM
EC50 [23]: > 2000 nM
EC50 [2]: 10.9 nM
t1/2 (Rattus norvegicus [24]): 131 min
CC50 at 96 h [3]: > 25000 nM
EC50 [4]: 2.88 nM
